Structures are written as SMILES.

The target in data set [1] is UDP-N-acetylglucosamine 1-carboxyvinyltransferase (Escherichia coli K-12) (UniProt P0A749). The experiment in a line: Inhibition of recombinant Escherichia coli MurA assessed as residual activity at 500 uM using UDP-N-acetylglucosamine as substrate preincubated for 30 mins followed by substrate addition and measured by malachite green based colorimetric assay relative to control. The method in brief:
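E. coli MurA at 500–625 μM with 30 min preincubation before substrate addition. Malachite green colorimetric read-out. Activity threshold was <50% residual activity.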

Data set [2] shares this target. The data set can be described thus: Inhibition of recombinant Escherichia coli MurA assessed as residual activity at 500 uM using UDP-N-acetylglucosamine as substrate and measured by malachite green based colorimetric assay relative to control. Summed up:
(§1)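 Screened at 500–625 μM with malachite green colorimetric read-out. Activity threshold was <50% residual activity.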

For data set [3] the target is unchanged. The experiment in a line: Inhibition of recombinant Escherichia coli MurA assessed as residual activity at 500 uM using UDP-N-acetylglucosamine as substrate preincubated for 30 mins in presence of 1 mM DTT followed by substrate addition and measured by malachite green based colorimetric assay relative to control.
Data set [4] deals with Replicase polyprotein 1ab (Severe acute respiratory syndrome coronavirus 2) (UniProt P0DTD1). The experiment in a line: Inhibition of recombinant SARS-CoV-2 3CLpro expressed in Escherichia coli NiCo21(DE3) assessed as residual activity at 500 uM using DABCYL-KTSAVLQSGFRKME-EDANS as substrate preincubated for 30 mins followed by substrate addition and measured by FRET assay relative to control. The method in brief:
(§2)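 Kinetic fluorescence read-out of cleavage of a FRET substrate carrying a DABCYL–EDANS pair. Compounds were tested at 500–625 μM, and <50% residual activity was taken as the activity threshold. To exclude false positives, absorbance at the excitation and emission wavelengths and autofluorescence of the compounds were measured.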

For data set [5] the target is unchanged. The data set can be described thus: Inhibition of recombinant SARS-CoV-2 3CLpro expressed in Escherichia coli NiCo21(DE3) assessed as residual activity at 500 uM using DABCYL-KTSAVLQSGFRKME-EDANS as substrate preincubated for 30 mins in presence of 1mM DTT followed by substrate addition and measured by FRET assay relative to control. Summed up: as §2
The subject of data set [6] is Mycobacterium tuberculosis. The data set can be described thus: Inhibition of Mycobacterium tuberculosis MetAP1a assessed as residual activity at 625 uM using L-methionine 7-amido-4-methylcoumarin as fluorogenic substrate and measured by fluorescence based assay. The method in brief:
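Kinetic fluorescence assay in which the enzyme hydrolyses L-methionine 7-amido-4-methylcoumarin to fluorescent 7-amino-4-methylcoumarin. Compounds were tested at 500–625 μM, and activity was called at <50% residual activity. Spectral interference was checked by measuring absorbance at the excitation and emission wavelengths and compound autofluorescence.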

Data set [7] addresses D-alanine--D-alanine ligase B (Escherichia coli K-12) (UniProt P07862). The experiment in a line: Inhibition of recombinant Escherichia coli DdlB assessed as residual activity at 500 uM using D-alanine as substrate incubated for 20 mins and measured by malachite green based colorimetric assay relative to control. The method in brief: as §1
Data set [8] is described as follows: Aqueous stability of the compound at pH 7.4 measured after 60 mins by spectrophotometric analysis. As to conditions: buffer, pH 7.4, 1 h. It is filed as physicochemical. Summed up:
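Followed by spectrophotometry as changes in the compound absorption spectrum over time in 50 mM Tris-HCl pH 7.4, 0.5 mM EDTA, read after 60 min in 96-well microplate format. Compounds with low absorbance were not evaluated.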

Data set [9] in a line: Redox activity of compound assessed as redox index at 100 uM measured by HRP-PR assay. It is filed as physicochemical. The method in brief: (§3)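 H2O2 from redox cycling, with or without DTT, detected with horseradish peroxidase-phenol red (HRP-PR).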
Data set [10] can be described thus: Redox activity of compound assessed as redox index at 100 uM in presence of 1 mM DTT measured by HRP-PR assay. The data set is classed as physicochemical. Summed up: as §3
Data set [11] can be described thus: Redox activity of compound assessed as redox index at 100 uM measured by H2DCFDA assay. The data set is classed as physicochemical. Summed up: (§4)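 Reactive oxygen species, with or without the reducing agent TCEP, detected with the fluorescent probe H2DCFDA. Compound spectral interference (autofluorescence) checked under the assay conditions.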
A short description of data set [12]: Redox activity of compound assessed as redox index at 100 uM in presence of 100 uM TCEP measured by H2DCFDA assay. It is filed as physicochemical. The method in brief:
as §4

A short description of data set [13]: Redox activity of compound assessed as redox index at 10 uM measured by resazurin assay. It is filed as physicochemical. Summed up:
(§5)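 Free radicals formed by redox cycling with DTT detected with resazurin by fluorimetric read-out. Spectral interference checked.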
(In general: The colour change of resazurin is a common sign of viable cells or microbes.)

Data set [14] can be described thus: Redox activity of compound assessed as redox index at 1 uM measured by resazurin assay. The data set is classed as physicochemical. The method in brief:
as §5

Chain of UDP-N-acetylglucosamine 1-carboxyvinyltransferase (Escherichia coli K-12) (P0A749 whole entry): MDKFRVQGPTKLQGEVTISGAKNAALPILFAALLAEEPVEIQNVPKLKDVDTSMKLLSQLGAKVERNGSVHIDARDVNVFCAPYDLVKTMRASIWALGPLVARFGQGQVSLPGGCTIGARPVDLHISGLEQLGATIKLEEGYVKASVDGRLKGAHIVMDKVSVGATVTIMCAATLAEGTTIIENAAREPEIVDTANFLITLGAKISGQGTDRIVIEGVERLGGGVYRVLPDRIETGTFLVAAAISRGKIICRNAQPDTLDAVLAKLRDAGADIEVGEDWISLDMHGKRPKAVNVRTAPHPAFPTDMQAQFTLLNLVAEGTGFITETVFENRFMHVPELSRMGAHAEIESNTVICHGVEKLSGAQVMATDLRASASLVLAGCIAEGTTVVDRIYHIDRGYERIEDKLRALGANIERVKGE

On to `Fc1ccc(-c2csc(Br)n2)cc1F`, for which the Activity in [1] amounted to 12%; in [2] it was 89.1%; in data set [3], 81.9%; in [4], 85.1%; in [5], 78.9%; in data set [6], 84.4%. For the same compound, in data set [7], the Activity was determined as 136%. Also, in [8], the Stability result is reported as “Unstable”. Besides, the Activity_index in data set [9] came to 1; in data set [10], 1; in [11], 0.8; in data set [12], 0.9; in [13], 0.9; in [14], 0.9.

Consider `CNc1nnc(C(F)(F)F)s1`, for which the Activity in data set [1] was found to be 113%; in data set [2] it was 99.5%; in data set [3], 102%; in data set [4], 147%; in [5], 82.3%; in data set [6] it was 101%. For the same compound, the Activity in data set [7] came out at 98%. For the same compound, in [8], the Stability entry was “Stable”. Further, the Activity_index in [9] came out at 1; in [10] it was 1; in data set [11] it was 1.2; in data set [12], 1.1; in data set [13], 1; in [14], 1.

As to `Cc1csc(N)n1`, the Activity in [1] came out at 93.3%; in data set [2] it was 99.3%; in data set [3], 102%; in [4] it was 96.7%; in data set [5], 82.4%; in [6], 123%. For the same compound, the Activity in data set [7] came to 90%. For the same compound, the Stability result in data set [8] is on record as “Stable”. In addition, the Activity_index in data set [9] is on record as 1; in data set [10] it was 1; in [11], 1; in [12], 0.8; in data set [13], 1; in data set [14] it was 0.9.

In the case of `CCOC(=O)Cc1csc(N)n1`, the Activity in [1] was 66.3%; in [2], 85.5%; in data set [3], 88.1%; in data set [4], 103%; in data set [5] it was 82.1%; in data set [6], 132%. Besides, the Activity in [7] was 94%. Also, in data set [8], the Stability result is recorded as “Stable”. Besides, the Activity_index in data set [9] was determined as 1; in data set [10], 1; in [11], 1.2; in data set [12], 1; in data set [13], 1; in data set [14] it was 0.9.

Regarding `Nc1nc(CC(=O)O)cs1`, the Activity in data set [1] turned out to be 79.4%; in data set [2], 90.8%; in [3], 99.2%; in data set [4], 105%; in data set [5] it was 84.2%; in [6], 125%. Further, the Activity in data set [7] was determined as 96%. Besides, the Stability entry in data set [8] is listed as “Stable”. Moreover, the Activity_index in [9] is given as 1.1; in data set [10] it was 1; in data set [11], 1.1; in data set [12], 0.9; in data set [13], 1; in [14], 0.9.

Take `Brc1cscn1`: the Activity in [1] came to 106%; in data set [2], 100%; in data set [3], 102%; in [4], 91.4%; in data set [5], 80.1%; in data set [6], 83.5%. For the same compound, the Activity in data set [7] is 97%. The Activity_index in data set [9] was 1; in [10], 1; in data set [11], 0.8; in data set [12], 0.8; in [13], 1; in [14] it was 0.9.

Turning to `COC(=O)c1cnc(Br)s1`, the Activity in data set [1] came to 93%; in data set [2], 96.6%; in data set [3], 102%; in [4], 100%; in data set [5] it was 92.9%; in data set [6], 99.2%. In data set [7], the Activity turned out to be 96%. Also, the Stability result in data set [8] is “Stable”. Further, the Activity_index in [9] turned out to be 1; in data set [10], 1; in data set [11] it was 1; in data set [12], 1.1; in data set [13], 1.1; in [14] it was 1.

With `O=C(O)c1scnc1Br`, the Activity in data set [1] is 83.1%; in data set [2], 99.5%; in [3] it was 111%; in data set [4], 135%; in data set [5], 80.1%; in data set [6], 122%. Further, in [7], the Activity was 96%. In addition, in data set [8], the Stability entry is recorded as “Stable”. Moreover, the Activity_index in data set [9] is listed as 1; in data set [10] it was 1; in data set [11] it was 1.1; in data set [12], 1.1; in data set [13], 0.9; in data set [14] it was 0.9.

With `Clc1nccs1`, the Activity in [1] was 0.8%; in data set [2], 18.9%; in data set [3], 107%; in data set [4], 23.1%; in data set [5], 73.8%; in data set [6], 122%. Besides, the Activity in data set [7] was 93%. Also, the Stability entry in data set [8] is “Stable”. Moreover, the Activity_index in data set [9] amounted to 1; in [10], 1; in [11], 1; in data set [12] it was 0.9; in data set [13], 0.9; in data set [14], 1.

On to `O=C(O)c1nc(Br)cs1`, for which the Activity in data set [1] was determined as 90%; in data set [2] it was 97.3%; in [3], 106%; in [4], 88.3%; in data set [5], 85.1%; in [6], 111%. For the same compound, the Activity in data set [7] came to 84%. Moreover, the Activity_index turned out to be 1 in data set [9]; 1 in [10]; 1 in data set [11]; 0.9 in data set [12]; 0.9 in data set [13]; 0.9 in [14].

In the case of `O=C(O)Cc1csc(Br)n1`, the Activity in data set [1] was found to be 72.1%; in [2] it was 105%; in data set [3], 106%; in data set [4], 77.1%; in [5] it was 68.6%; in data set [6], 86.1%. Besides, in data set [7], the Activity was 103%. Moreover, the Activity_index came out at 1 in data set [9]; 1 in [10]; 0.9 in data set [11]; 1 in data set [12]; 1 in [13]; 0.9 in data set [14].

In the case of `CCOC(=O)Cc1csc(Br)n1`, the Activity in [1] turned out to be 66.7%; in data set [2] it was 86.7%; in data set [4], 72%; in data set [5] it was 70.8%; in data set [6], 89.6%; in data set [7], 95%. Also, the Activity_index in [9] was 1; in data set [10], 1; in data set [11], 1; in [12] it was 0.9; in [13], 0.9; in data set [14] it was 0.9.

In the case of `CC(=O)c1nc(C)cs1`, the Activity in data set [1] is 93.9%; in data set [2] it was 102%; in data set [3] it was 93.5%; in [4] it was 106%; in [5], 78.4%; in data set [6], 136%. Also, the Activity in data set [7] was found to be 92%. The Activity_index is given as 1 in [9]; 1 in [10]; 1 in data set [11]; 0.8 in data set [12]; 0.9 in data set [13]; 0.9 in data set [14].

These data come from ChEMBL document CHEMBL5104216, “Fragment-Sized Thiazoles in Fragment-Based Drug Discovery Campaigns: Friend or Foe?” (ACS Med Chem Lett, 2022).
